Several values for one entry are separate records, joined by “and”; a condition that tells them apart may be missing. Equal entries are not always repeated. Where two headings read alike, the source gives them in different places.
What was measured:
A549 = assay: MTT anti-proliferative assay, A549; assay type: cell-based, human
MCF-7 = assay: MTT anti-proliferative assay, MCF-7; assay type: cell-based, human
A549 cells [1] = assay: Cell cycle analysis by flow cytometry; assay type: cell-based, human; settings: A549, 17.79 µM, 72 h
Summary of the method: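 A549 cells were exposed to the test compound at 17.79 μM for 72 h, with untreated A549 cells as comparator. Cell-cycle distribution was read by flow cytometry as the percentage of the population in Sub-G1, G1, S and G2/M phases.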

EGFR^T790M = EGFR^T790M (Homo sapiens, UniProt P00533, T790M); assay: EGFR^T790M kinase inhibition; assay type: biochemical
EGFR^T790M, sequence (P00533 25-1210 T790M): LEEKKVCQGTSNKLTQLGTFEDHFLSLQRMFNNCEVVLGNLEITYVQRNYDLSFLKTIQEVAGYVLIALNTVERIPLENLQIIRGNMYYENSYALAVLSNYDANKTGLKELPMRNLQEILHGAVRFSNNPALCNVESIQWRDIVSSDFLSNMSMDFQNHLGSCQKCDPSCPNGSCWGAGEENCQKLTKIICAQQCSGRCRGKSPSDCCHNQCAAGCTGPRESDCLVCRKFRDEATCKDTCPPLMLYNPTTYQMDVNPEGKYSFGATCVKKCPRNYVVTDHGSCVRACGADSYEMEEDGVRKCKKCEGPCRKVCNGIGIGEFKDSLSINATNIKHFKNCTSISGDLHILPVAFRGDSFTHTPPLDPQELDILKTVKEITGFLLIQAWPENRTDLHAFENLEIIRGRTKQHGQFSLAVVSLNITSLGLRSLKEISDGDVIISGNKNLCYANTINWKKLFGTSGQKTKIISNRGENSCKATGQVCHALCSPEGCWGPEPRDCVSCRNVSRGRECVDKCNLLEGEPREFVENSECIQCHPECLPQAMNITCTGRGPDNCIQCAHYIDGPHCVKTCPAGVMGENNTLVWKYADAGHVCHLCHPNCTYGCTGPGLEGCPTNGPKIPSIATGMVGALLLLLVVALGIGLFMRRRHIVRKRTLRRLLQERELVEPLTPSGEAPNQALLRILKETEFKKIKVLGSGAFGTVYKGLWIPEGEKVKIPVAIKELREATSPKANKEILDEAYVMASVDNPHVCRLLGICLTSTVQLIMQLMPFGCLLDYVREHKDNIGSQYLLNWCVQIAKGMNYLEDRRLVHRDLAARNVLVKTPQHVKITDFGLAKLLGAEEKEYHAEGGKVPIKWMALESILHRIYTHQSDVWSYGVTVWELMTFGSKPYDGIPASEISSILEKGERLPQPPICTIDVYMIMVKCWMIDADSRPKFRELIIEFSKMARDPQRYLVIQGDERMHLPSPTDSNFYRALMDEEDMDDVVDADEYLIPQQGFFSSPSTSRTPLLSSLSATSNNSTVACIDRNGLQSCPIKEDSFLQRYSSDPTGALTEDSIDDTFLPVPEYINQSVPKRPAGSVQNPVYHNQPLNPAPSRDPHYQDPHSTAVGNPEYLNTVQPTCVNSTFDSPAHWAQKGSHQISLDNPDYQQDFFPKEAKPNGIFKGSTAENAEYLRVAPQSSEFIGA

A549 cells [2] = assay: Apoptosis analysis, Annexin-V/propidium iodide staining; assay type: cell-based, human; settings: A549, 17.79 µM, 72 h
Summary of the method: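 Annexin-V-FITC/propidium iodide double staining of A549 cells exposed to the test compound (17.79 μM, 72 h), analysed by flow cytometry.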

EGFR^WT = EGFR^WT (Homo sapiens, UniProt P00533); assay: EGFR^WT kinase inhibition; assay type: biochemical
EGFR^WT, sequence (P00533 25-1210): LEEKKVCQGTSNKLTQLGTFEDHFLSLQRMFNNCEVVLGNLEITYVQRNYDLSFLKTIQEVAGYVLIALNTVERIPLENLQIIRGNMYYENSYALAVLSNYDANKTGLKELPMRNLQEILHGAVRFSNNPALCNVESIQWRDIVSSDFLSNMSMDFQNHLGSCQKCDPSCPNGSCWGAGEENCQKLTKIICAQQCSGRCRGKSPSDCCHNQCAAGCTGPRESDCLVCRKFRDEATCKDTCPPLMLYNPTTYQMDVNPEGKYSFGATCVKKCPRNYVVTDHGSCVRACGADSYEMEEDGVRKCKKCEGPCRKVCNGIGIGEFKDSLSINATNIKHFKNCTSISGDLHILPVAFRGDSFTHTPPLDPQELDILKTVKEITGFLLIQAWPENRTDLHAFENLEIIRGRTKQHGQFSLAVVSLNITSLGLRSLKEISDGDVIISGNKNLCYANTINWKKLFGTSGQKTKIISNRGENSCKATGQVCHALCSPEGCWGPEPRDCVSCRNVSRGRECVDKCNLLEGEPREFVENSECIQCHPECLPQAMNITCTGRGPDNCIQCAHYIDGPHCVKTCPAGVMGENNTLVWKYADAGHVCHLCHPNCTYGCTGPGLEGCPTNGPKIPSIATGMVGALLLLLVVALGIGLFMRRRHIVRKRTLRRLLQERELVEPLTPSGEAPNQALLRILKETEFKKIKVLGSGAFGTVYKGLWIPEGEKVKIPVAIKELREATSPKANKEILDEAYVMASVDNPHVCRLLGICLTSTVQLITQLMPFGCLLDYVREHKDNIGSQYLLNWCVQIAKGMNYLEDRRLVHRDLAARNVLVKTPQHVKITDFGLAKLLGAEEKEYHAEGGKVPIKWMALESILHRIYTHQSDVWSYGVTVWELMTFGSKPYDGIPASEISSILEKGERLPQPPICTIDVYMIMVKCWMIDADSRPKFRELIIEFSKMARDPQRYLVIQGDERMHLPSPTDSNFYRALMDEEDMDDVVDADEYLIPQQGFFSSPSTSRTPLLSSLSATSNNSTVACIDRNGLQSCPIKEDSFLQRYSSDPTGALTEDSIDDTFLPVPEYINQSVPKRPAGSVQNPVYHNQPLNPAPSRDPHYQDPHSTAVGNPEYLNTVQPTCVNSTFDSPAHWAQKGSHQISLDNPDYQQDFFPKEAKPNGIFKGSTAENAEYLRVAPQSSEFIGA

WI-38 = assay: Safety assay; settings: for IC50: Homo sapiens, WI-38, read-out: Cell lines IC50 WI-38
BAX and Bcl-2 genes = assay: BAX and Bcl-2 gene expression by quantitative RT-PCR; assay type: cell-based, human; settings: A549, 17.79 µM, 72 h
[3] = Homo sapiens, A549, read-out: Cell lines IC50 A549
[4] = Homo sapiens, MCF7, read-out: Cell lines IC50 MCF-7

CC1CCc2c(sc3ncnc(Nc4ccc(Cl)cc4)c23)C1 (centres unmarked) [5a, N-(4-Chlorophenyl)-7-methyl-5,6,7,8-tetrahydrobenzo[4,5]thieno[2,3-d]pyrimidin-4-amine]
IC50 (A549; [3]): 20.6 µM | IC50 (MCF-7; [4]): 29.3 µM

CC1CCc2c(sc3ncnc(Nc4ccccc4F)c23)C1 (centres unmarked) [5b, N-(2-Fluorophenyl)-7-methyl-5,6,7,8-tetrahydrobenzo[4,5]thieno[2,3-d]pyrimidin-4-amine]
Cell cycle distribution % G2/M (A549 cells [1]): 38.61% and 38.61 ± 2.11 % | Cell cycle distribution %G1 (A549 cells [1]): 23.19% and 23.19 ± 2.18 % | Cell cycle distribution %S (A549 cells [1]): 37.66% and 37.66 ± 4.19 % | Cell cycle distribution %Sub-G1 (A549 cells [1]): 0.54% and 0.54 ± 0.09% | IC50 (EGFR^T790M): 0.204 µM | IC50 (A549; [3]): 17.8 µM | Apoptosis Early (right bottom) (A549 cells [2]): 17.84% and 17.84 ± 3.68% | Apoptosis Late (right top) (A549 cells [2]): 45.71% and 45.71 ± 5.77 % | Necrosis (left top) (A549 cells [2]): 2.12 ± 0.11 | Viable (left bottom) (A549 cells [2]): 34.33 ± 2.20 | IC50 (EGFR^WT): 0.0372 µM | IC50 (WI-38): 70.1 µM | times safer against WI-38 than erlotinib (WI-38; ratio of WI-38 IC50 values vs erlotinib): 2.5 fold | IC50 (MCF-7; [4]): 22.7 µM | BAX/Bcl-2 ratio (BAX and Bcl-2 genes; control set to 1): 8.3 fold change and 8.35 ± 1.09 fold change | Gene expression BAX (BAX and Bcl-2 genes; control set to 1): 3 fold change and 2.97 ± 0.14 fold change | Gene expression Bcl-2 (BAX and Bcl-2 genes; control set to 1): 0.37 ± 0.06 fold change | downregulation of the Bcl-2 gene (BAX and Bcl-2 genes; vs untreated cells): 3 fold

COc1ccc(Nc2ncnc3sc4c(c23)CCC(C)C4)cc1 (centres unmarked) [5c, N-(4-Methoxyphenyl)-7-methyl-5,6,7,8-tetrahydrobenzo[4,5]thieno[2,3-d]pyrimidin-4-amine]
IC50 (A549; [3]): 27.1 µM | IC50 (MCF-7; [4]): 30 µM

CC1CCc2c(sc3ncnc(Nc4ccc(N)cc4)c23)C1 (centres unmarked) [5d, N^1-(7-Methyl-5,6,7,8-tetrahydro[1]benzothieno[2,3-d]pyrimidin-4-yl)benzene-1,4-diamine]
IC50 (A549; [3]): 34.8 µM | IC50 (MCF-7; [4]): 35.5 µM

CC1CCc2c(sc3ncnc(Nc4ccccc4S(N)(=O)=O)c23)C1 (centres unmarked) [5e, 2-((7-Methyl-5,6,7,8-tetrahydrobenzo[4,5]thieno[2,3-d]pyrimidin-4-yl)amino)benzene sulphonamide]
IC50 (A549; [3]): 19.9 µM | IC50 (MCF-7; [4]): 29.2 µM

CC1CCc2c(sc3ncnc(Nc4ccc(S(N)(=O)=O)cc4)c23)C1 (centres unmarked) [5f, 4-((7-Methyl-5,6,7,8-tetrahydrobenzo[4,5]thieno[2,3-d]pyrimidin-4-yl)amino)benzene sulphonamide]
IC50 (A549; [3]): 17.5 µM | IC50 (EGFR^WT): 0.0356 µM | IC50 (MCF-7; [4]): 21.4 µM

CC1CCc2c(sc3ncnc(NNC(N)=S)c23)C1 (centres unmarked) [7a, 2–(7-Methyl-5,6,7,8-tetrahydro[1]benzothieno[2,3-d]pyrimidin-4-yl)hydrazine carbothioamide]
IC50 (A549; [3]): 28.7 µM | IC50 (MCF-7; [4]): 35.7 µM

CC1CCc2c(sc3ncnc(NN)c23)C1 (centres unmarked) [7b, 4-Hydrazinyl-7-methyl-5,6,7,8-tetrahydro[1]benzothieno[2,3-d]pyrimidine]
IC50 (A549; [3]): 18.4 µM | IC50 (MCF-7; [4]): 23.7 µM

C#Cc1cccc(Nc2ncnc3cc(OCCOC)c(OCCOC)cc23)c1 [Erlotinib, reference compound]
IC50 (A549; [3]): 4.18 µM | IC50 (WI-38): 28.5 µM | IC50 (MCF-7; [4]): 14.3 µM

N-((7-Methyl-5,6,7,8-tetrahydro[1]benzothieno[2,3-d]pyrimidin-4-yl)methyl) aniline [compound 6]
IC50 (A549; read-out: Cell lines IC50 A549, MTT, mean of three experiments): 21.2 µM | IC50 (MCF-7; read-out: Cell lines IC50 MCF-7, MTT, mean of three experiments): 26.6 µM
